{
  "source": "ChEMBL document CHEMBL1649314",
  "about": "“Experimental murine scedosporiosis: histopathology and azole treatment” (2010)",
  "key": {"[1]": {"test_system": "Scedosporium aurantiacum", "assay": "Antifungal activity against Scedosporium aurantiacum CBS 116910 infected in immunosuppressed OF1 mouse assessed as reduction in brain fungal burden at 40 mg/kg, po BID administered 24 hrs postinfection for 10 days measured after 20 days", "assay_type": "functional, organism-based", "set-up": "dose 40 mg/kg"}, "[2]": {"assay": "Antifungal activity against Scedosporium aurantiacum IHEM 15458 infected in immunosuppressed OF1 mouse assessed as prolonged survival of mouse at 10 mg/kg, po BID administered 24 hrs postinfection for 10 days measured after 20 days", "assay_type": "functional, organism-based", "set-up": "dose 10 mg/kg", "in_short": "(§1)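 Male OF1 mice, groups of 10, immunosuppressed 1 day before infection with cyclophosphamide 200 mg/kg i.p. plus 5-fluorouracil 150 mg/kg i.v. Infected i.v. via tail vein with 1 × 10^4 CFU in 0.2 ml saline. Oral treatment began 24 h post-challenge for 10 days. Mice checked daily for 20 days. Survival by Kaplan-Meier, compared by log rank test.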"}, "[3]": {"test_system": "Scedosporium boydii", "assay": "Antifungal activity against Scedosporium boydii FMR 8627 infected in immunosuppressed OF1 mouse assessed as reduction in kidney fungal burden at 20 mg/kg, po BID administered 24 hrs postinfection for 10 days measured after 20 days", "assay_type": "functional, organism-based", "set-up": "dose 20 mg/kg"}, "[4]": {"assay": "Antifungal activity against Scedosporium aurantiacum IHEM 15458 by broth dilution method", "assay_type": "functional"}, "[5]": {"test_system": "Scedosporium boydii", "assay": "Antifungal activity against Scedosporium boydii FMR 8627 infected in immunosuppressed OF1 mouse assessed as reduction in kidney fungal burden at 10 mg/kg, po BID administered 24 hrs postinfection for 10 days measured after 20 days", "assay_type": "functional, organism-based", "set-up": "dose 10 mg/kg"}, "[6]": {"test_system": "Scedosporium boydii", "assay": "Antifungal activity against Scedosporium boydii FMR 6694 infected in immunosuppressed OF1 mouse assessed as reduction in kidney fungal burden at 20 mg/kg, po BID administered 24 hrs postinfection for 10 days measured after 20 days", "assay_type": "functional, organism-based", "set-up": "dose 20 mg/kg"}, "[7]": {"test_system": "Scedosporium boydii", "assay": "Antifungal activity against Scedosporium boydii FMR 6694 by broth dilution method", "assay_type": "functional"}, "[8]": {"test_system": "Scedosporium apiospermum", "assay": "Antifungal activity against Scedosporium apiospermum IHEM 14464 infected in immunosuppressed OF1 mouse assessed as reduction in kidney fungal burden at 20 mg/kg, po BID administered 24 hrs postinfection for 10 days measured after 20 days", "assay_type": "functional, organism-based", "set-up": "dose 20 mg/kg"}, "[9]": {"test_system": "Scedosporium boydii", "assay": "Antifungal activity against Scedosporium boydii FMR 8627 infected in immunosuppressed OF1 mouse assessed as reduction in brain fungal burden at 20 mg/kg, po BID administered 24 hrs postinfection for 10 days measured after 20 days", "assay_type": "functional, organism-based", "set-up": "dose 20 mg/kg"}, "[10]": {"test_system": "Scedosporium aurantiacum", "assay": "Antifungal activity against Scedosporium aurantiacum IHEM 15458 infected in immunosuppressed OF1 mouse assessed as reduction in brain fungal burden at 20 mg/kg, po BID administered 24 hrs postinfection for 10 days measured after 20 days", "assay_type": "functional, organism-based", "set-up": "dose 20 mg/kg"}, "[11]": {"test_system": "Scedosporium apiospermum", "assay": "Antifungal activity against Scedosporium apiospermum IHEM 14464 infected in immunosuppressed OF1 mouse assessed as reduction in kidney fungal burden at 10 mg/kg, po BID administered 24 hrs postinfection for 10 days measured after 20 days", "assay_type": "functional, organism-based", "set-up": "dose 10 mg/kg"}, "[12]": {"test_system": "Scedosporium apiospermum", "assay": "Antifungal activity against Scedosporium apiospermum CBS 117407 by broth dilution method", "assay_type": "functional"}, "[13]": {"assay": "Antifungal activity against Scedosporium aurantiacum IHEM 15458 infected in immunosuppressed OF1 mouse assessed as prolonged survival of mouse at 20 mg/kg, po BID administered 24 hrs postinfection for 10 days measured after 20 days", "assay_type": "functional, organism-based", "set-up": "dose 20 mg/kg", "in_short": "as §1"}, "[14]": {"test_system": "Scedosporium boydii", "assay": "Antifungal activity against Scedosporium boydii FMR 8627 infected in immunosuppressed OF1 mouse assessed as prolonged survival of mouse at 10 mg/kg, po BID administered 24 hrs postinfection for 10 days measured after 20 days", "assay_type": "functional, organism-based", "set-up": "dose 10 mg/kg", "in_short": "(§2)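 Male OF1 mice were immunosuppressed 1 day before infection with cyclophosphamide 200 mg/kg i.p. plus 5-fluorouracil 150 mg/kg i.v. They were infected i.v. via a lateral tail vein with 1 × 10^4 CFU/mouse in 0.2 ml saline. Oral dosing was 10 or 20 mg/kg twice daily, or 20 or 40 mg/kg once daily (those mice and controls drank grapefruit juice from day −3). Dosing ran 24 h post-challenge for 10 days; 10 mice/group; observed daily to day 20; Kaplan-Meier with log rank test.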"}, "[15]": {"test_system": "Scedosporium apiospermum", "assay": "Antifungal activity against Scedosporium apiospermum CBS 117407 infected in immunosuppressed OF1 mouse assessed as reduction in brain fungal burden at 20 mg/kg, po BID administered 24 hrs postinfection for 10 days measured after 20 days", "assay_type": "functional, organism-based", "set-up": "dose 20 mg/kg"}, "[16]": {"assay": "Antifungal activity against Scedosporium aurantiacum CBS 116910 by broth dilution method", "assay_type": "functional"}, "[17]": {"test_system": "Scedosporium apiospermum", "assay": "Antifungal activity against Scedosporium apiospermum IHEM 14464 by broth dilution method", "assay_type": "functional"}, "[18]": {"test_system": "Scedosporium aurantiacum", "assay": "Antifungal activity against Scedosporium aurantiacum IHEM 15458 infected in immunosuppressed OF1 mouse assessed as reduction in kidney fungal burden at 10 mg/kg, po BID administered 24 hrs postinfection for 10 days measured after 20 days", "assay_type": "functional, organism-based", "set-up": "dose 10 mg/kg"}, "[19]": {"test_system": "Scedosporium boydii", "assay": "Antifungal activity against Scedosporium boydii FMR 6694 infected in immunosuppressed OF1 mouse assessed as prolonged survival of mouse at 10 mg/kg, po BID administered 24 hrs postinfection for 10 days measured after 20 days", "assay_type": "functional, organism-based", "set-up": "dose 10 mg/kg", "in_short": "as §1"}, "[20]": {"test_system": "Scedosporium aurantiacum", "assay": "Antifungal activity against Scedosporium aurantiacum IHEM 15458 infected in immunosuppressed OF1 mouse assessed as reduction in brain fungal burden at 40 mg/kg, po BID administered 24 hrs postinfection for 10 days measured after 20 days", "assay_type": "functional, organism-based", "set-up": "dose 40 mg/kg"}, "[21]": {"assay": "Antifungal activity against Scedosporium aurantiacum CBS 116910 infected in immunosuppressed OF1 mouse assessed as prolonged survival of mouse at 10 mg/kg, po BID administered 24 hrs postinfection for 10 days measured after 20 days", "assay_type": "functional, organism-based", "set-up": "dose 10 mg/kg", "in_short": "as §1"}, "[22]": {"test_system": "Scedosporium aurantiacum", "assay": "Antifungal activity against Scedosporium aurantiacum CBS 116910 infected in immunosuppressed OF1 mouse assessed as reduction in kidney fungal burden at 20 mg/kg, po BID administered 24 hrs postinfection for 10 days measured after 20 days", "assay_type": "functional, organism-based", "set-up": "dose 20 mg/kg"}, "[23]": {"test_system": "Scedosporium apiospermum", "assay": "Antifungal activity against Scedosporium apiospermum IHEM 14464 infected in immunosuppressed OF1 mouse assessed as prolonged survival of mouse at 20 mg/kg, po BID administered 24 hrs postinfection for 10 days measured after 20 days", "assay_type": "functional, organism-based", "set-up": "dose 20 mg/kg", "in_short": "as §1"}, "[24]": {"test_system": "Scedosporium boydii", "assay": "Antifungal activity against Scedosporium boydii FMR 8627 by broth dilution method", "assay_type": "functional"}, "[25]": {"test_system": "Scedosporium apiospermum", "assay": "Antifungal activity against Scedosporium apiospermum CBS 117407 infected in immunosuppressed OF1 mouse assessed as reduction in brain fungal burden at 40 mg/kg, po BID administered 24 hrs postinfection for 10 days measured after 20 days", "assay_type": "functional, organism-based", "set-up": "dose 40 mg/kg"}, "[26]": {"test_system": "Scedosporium apiospermum", "assay": "Antifungal activity against Scedosporium apiospermum CBS 117407 infected in immunosuppressed OF1 mouse assessed as reduction in kidney fungal burden at 20 mg/kg, po BID administered 24 hrs postinfection for 10 days measured after 20 days", "assay_type": "functional, organism-based", "set-up": "dose 20 mg/kg"}, "[27]": {"test_system": "Scedosporium boydii", "assay": "Antifungal activity against Scedosporium boydii FMR 6694 infected in immunosuppressed OF1 mouse assessed as prolonged survival of mouse at 20 mg/kg, po BID administered 24 hrs postinfection for 10 days measured after 20 days", "assay_type": "functional, organism-based", "set-up": "dose 20 mg/kg", "in_short": "as §1"}, "[28]": {"test_system": "Scedosporium boydii", "assay": "Antifungal activity against Scedosporium boydii FMR 6694 infected in immunosuppressed OF1 mouse assessed as reduction in brain fungal burden at 20 mg/kg, po BID administered 24 hrs postinfection for 10 days measured after 20 days", "assay_type": "functional, organism-based", "set-up": "dose 20 mg/kg"}, "[29]": {"test_system": "Scedosporium boydii", "assay": "Antifungal activity against Scedosporium boydii FMR 8627 infected in immunosuppressed OF1 mouse assessed as prolonged survival of mouse at 20 mg/kg, po BID administered 24 hrs postinfection for 10 days measured after 20 days", "assay_type": "functional, organism-based", "set-up": "dose 20 mg/kg", "in_short": "as §2"}},
  "note": "Active and inactive are the calls of the source. The rule behind the calls is not given here.",
  "data": [
    {"smiles": "CC[C@@H]([C@H](C)O)n1ncn(-c2ccc(N3CCN(c4ccc(OC[C@@H]5CO[C@@](Cn6cncn6)(c6ccc(F)cc6F)C5)cc4)CC3)cc2)c1=O", "note": "[POSACONAZOLE]", "values": [
      {"measurement": "Activity", "setting": "[1]", "value": "Active"},
      {"measurement": "Activity", "setting": "[2]", "value": "Active"},
      {"measurement": "Activity", "setting": "[3]", "value": "Active"},
      {"measurement": "MIC", "setting": "[4]", "value": 2, "unit": "µg/mL"},
      {"measurement": "Activity", "setting": "[5]", "value": "Active"},
      {"measurement": "Activity", "setting": "[6]", "value": "inactive"},
      {"measurement": "MIC", "setting": "[7]", "value": 1, "unit": "µg/mL"},
      {"measurement": "Activity", "setting": "[8]", "value": "Active"},
      {"measurement": "Activity", "setting": "[9]", "value": "Active"},
      {"measurement": "Activity", "setting": "[10]", "value": "Active"},
      {"measurement": "Activity", "setting": "[11]", "value": "Active"},
      {"measurement": "MIC", "setting": "[12]", "value": 1, "unit": "µg/mL"},
      {"measurement": "Activity", "setting": "[13]", "value": "Active"},
      {"measurement": "Activity", "setting": "[14]", "value": "Active"},
      {"measurement": "Activity", "setting": "[15]", "value": "Active"},
      {"measurement": "MIC", "setting": "[16]", "value": 32, "unit": "µg/mL"},
      {"measurement": "MIC", "setting": "[17]", "value": 0.5, "unit": "µg/mL"},
      {"measurement": "Activity", "setting": "[18]", "value": "Active"},
      {"measurement": "Activity", "setting": "[19]", "value": "Active"},
      {"measurement": "Activity", "setting": "[20]", "value": "Active"},
      {"measurement": "Activity", "setting": "[21]", "value": "Active"},
      {"measurement": "Activity", "setting": "[22]", "value": "Active"},
      {"measurement": "Activity", "setting": "[23]", "value": "Active"},
      {"measurement": "MIC", "setting": "[24]", "value": 1, "unit": "µg/mL"},
      {"measurement": "Activity", "setting": "[25]", "value": "Active"},
      {"measurement": "Activity", "setting": "[26]", "value": "Active"},
      {"measurement": "Activity", "setting": "[27]", "value": "Active"},
      {"measurement": "Activity", "setting": "[28]", "value": "inactive"},
      {"measurement": "Activity", "setting": "[29]", "value": "Active"}
    ]}
  ]
}
